Reference: ChEMBL document CHEMBL2390937, “Evaluation of selective inhibitors of 11β-HSD1 for the treatment of hypertension” (Bioorg Med Chem Lett, 2013)
The source made the active and inactive calls. The rule behind the calls is not given here.

Key:
Homo sapiens [1] = species on record: Homo sapiens; experiment: Antihypertensive activity in hypertensive patients assessed as placebo-corrected diastolic BP at 6 mg/day
Homo sapiens [2] = species on record: Homo sapiens; experiment: Antihypertensive activity in hypertensive patients assessed as placebo-corrected systolic BP at 6 mg/day
[3] = Plasma concentration in spontaneously hypertensive rat model at 10 mg/kg measured after 4 hrs; assay type: ADME, organism-based; parameters: dose 10 mg/kg
Procedure, shortened: (§1)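 Rats received 10 mg/kg and were sacrificed at peak (about 4 h) or trough (about 24 h) post dose. Total and free drug were measured in plasma, isolated brain and CSF, and the brain/plasma ratio was derived from these.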

Rattus norvegicus [4] = experiment: Antihypertensive activity in spontaneously hypertensive rat model assessed as reduction in systolic BP at 10 mg/kg for 7 days; assay type: functional
Procedure, shortened: (§2)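 Spontaneously hypertensive rats implanted with telemetry abdominal aorta catheters and dosed daily at 10 mg/kg over 7 days. Heart rate and systolic and diastolic BP were recorded, with change from baseline compared against vehicle-treated animals.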

Rattus norvegicus [5] = experiment: Antihypertensive activity in spontaneously hypertensive rat model assessed as reduction in heart rate at 10 mg/kg for 7 days; assay type: functional, organism-based; parameters: dose 10 mg/kg
Procedure, shortened: as §2

[6] = Drug level in spontaneously hypertensive rat CSF at 10 mg/kg measured after 4 hrs; assay type: ADME, organism-based, Cerebrospinal fluid; parameters: dose 10 mg/kg; conditions: read-out: Drug uptake
Procedure, shortened: as §1

Plasma [7] = experiment: Free plasma concentration in spontaneously hypertensive rat at 10 mg/kg measured after 4 hrs; assay type: ADME, organism-based; parameters: dose 10 mg/kg; conditions: in vivo
Procedure, shortened: as §1

[8] = target: 11-beta-hydroxysteroid dehydrogenase 1 (Rattus norvegicus, UniProt P16232); experiment: Inhibition of rat 11beta-HSD1
Brain [9] = experiment: Free drug level in spontaneously hypertensive rat brain at 10 mg/kg measured after 24 hrs; assay type: ADME, organism-based; parameters: dose 10 mg/kg; conditions: in vivo
Procedure, shortened: as §1

[10] = Ratio of drug level in brain to plasma of spontaneously hypertensive rat at 10 mg/kg; assay type: ADME, organism-based; parameters: dose 10 mg/kg; conditions: read-out: BPR
Procedure, shortened: as §1

Brain [11] = experiment: Free drug level in spontaneously hypertensive rat brain at 10 mg/kg measured after 4 hrs; assay type: ADME, organism-based; parameters: dose 10 mg/kg; conditions: in vivo
Procedure, shortened: as §1

Plasma [12] = experiment: Free plasma concentration in spontaneously hypertensive rat at 10 mg/kg measured after 24 hrs; assay type: ADME, organism-based; parameters: dose 10 mg/kg; conditions: in vivo
Procedure, shortened: as §1

[13] = Plasma concentration in spontaneously hypertensive rat model at 10 mg/kg measured after 24 hrs; assay type: ADME, organism-based; parameters: dose 10 mg/kg
Procedure, shortened: as §1

Rattus norvegicus [14] = experiment: Antihypertensive activity in spontaneously hypertensive rat model assessed as reduction in diastolic BP at 10 mg/kg for 7 days; assay type: functional, organism-based; parameters: dose 10 mg/kg
Procedure, shortened: as §2

[15] = Total drug level in spontaneously hypertensive rat brain at 10 mg/kg measured after 4 hrs; assay type: ADME, organism-based; parameters: dose 10 mg/kg; conditions: read-out: Drug uptake
Procedure, shortened: as §1

[16] = Drug level in spontaneously hypertensive rat CSF at 10 mg/kg measured after 24 hrs; assay type: ADME, organism-based, Cerebrospinal fluid; parameters: dose 10 mg/kg; conditions: read-out: Drug uptake
Procedure, shortened: as §1

[17] = Total drug level in spontaneously hypertensive rat brain at 10 mg/kg measured after 24 hrs; assay type: ADME, organism-based; parameters: dose 10 mg/kg; conditions: read-out: Drug uptake
Procedure, shortened: as §1

Mus musculus [18] = experiment: Antihypertensive activity in telemeterized 11beta-HSD1 KO mouse assessed as reduction in systolic BP at 30 mg/kg/day for 11 days; assay type: functional
Procedure, shortened: (§3)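 Telemeterized 11β-HSD1 knockout mice and wild-type controls (not littermates) were dosed at 30 mg/kg/day. Systolic BP change was compared with vehicle-treated mice of each genotype, and plasma exposure was also measured.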

[19] = target: 11-beta-HSD2 (Homo sapiens); experiment: Inhibition of human microsomal 11beta-HSD2 assessed as inhibition of […] by cell-based assay
Mus musculus [20] = experiment: Antihypertensive activity in telemeterized wild type mouse assessed as reduction in systolic BP at 30 mg/kg/day for 11 days; assay type: functional
Procedure, shortened: as §3

[21] = system: 11-beta-HSD1 (Rattus norvegicus); experiment: Binding affinity to rat liver microsomal 11beta-HSD1 by radiometric competition assay
Homo sapiens [22] = species on record: Homo sapiens; experiment: Antihypertensive activity in hypertensive patients assessed as placebo-corrected systolic BP at 7 mg/day
Homo sapiens [23] = species on record: Homo sapiens; experiment: Antihypertensive activity in hypertensive patients assessed as placebo-corrected diastolic BP at 7 mg/day

Chain of 11-beta-hydroxysteroid dehydrogenase 1 (P16232 whole entry): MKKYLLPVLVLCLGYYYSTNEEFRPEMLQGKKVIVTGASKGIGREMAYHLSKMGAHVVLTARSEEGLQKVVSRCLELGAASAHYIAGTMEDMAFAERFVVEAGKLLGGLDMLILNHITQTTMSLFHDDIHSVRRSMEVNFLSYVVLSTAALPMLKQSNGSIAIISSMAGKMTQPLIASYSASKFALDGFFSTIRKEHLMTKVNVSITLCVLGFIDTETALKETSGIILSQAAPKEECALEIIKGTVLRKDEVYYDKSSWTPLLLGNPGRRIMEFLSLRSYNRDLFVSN

concentration at 4 h [3] [µM]	concentration at 4 h [6] [µM]	Cp(f) (Plasma [7]) [µM]	IC50 [8] [nM]	Ki [8] [nM]	Drug uptake(free) (Brain [9]) [µM]	Kp [10]	Drug uptake(free) (Brain [11]) [µM]	Cp(f) (Plasma [12]) [µM]	concentration at 24 h [13] [µM]	concentration at 4 h [15] [µM]	concentration at 24 h [16] [µM]	concentration at 24 h [17] [µM]	SMILES	Activity (Rattus norvegicus [4]) [mmHg]	Activity (Rattus norvegicus [5])	Activity (Rattus norvegicus [14])	other results
													F[C@H]1C[C@](c2ccc(Cl)cc2)(c2nnc(C3CC3)n2C2CC2)C1				Activity (Homo sapiens [1]): -5.4 mmHg; Activity (Homo sapiens [2]): -7.9 mmHg
24.2	5.1	9.5	6	3.9	0.2	< 1	0.5	1.9	6	5	0.7	0.7	CCS(=O)(=O)CCC12CCC(c3nnc(-c4ccccc4C(F)(F)F)n3C)(CC1)CC2	3	Active	Active	
25	4.4	2.5	4.5	7	2.4	> 1	3	2.4	25.4	60.5	3.4	55.4	Cn1c(-c2ccccc2C(F)(F)F)nnc1C12CCC(c3noc(C(C)(F)F)n3)(CC1)CC2	>15	Active	Active	Activity (Mus musculus [18]): -5.8 mmHg; IC50 [19]: 3100 nM; Activity (Mus musculus [20]): -8 mmHg; Bmax ([21]; tested as the 3H-labelled form): 55500 fmol/mg
													CCS(=O)(=O)CCCC12CCC(c3nnc(-c4ccccc4C(F)(F)F)n3C)(CC1)CC2 [MK-0736]				Activity (Homo sapiens [22]): -7.7 mmHg; Activity (Homo sapiens [23]): -4.4 mmHg
13.9	0.2	0.07			0.06	> 1	0.08	0.05	12.1	44.4	0.2	39.1	Cn1c(-c2ccccc2C(F)(F)F)nnc1C12CCC(c3nc(-c4ccc(F)cc4)no3)(CC1)CC2	>15	Active	Active	
27.7	2.1	8	9.1	13.1	0.2	< 1	1.3	2.1	10.2	3.1	0.7	0.8	CCS(=O)(=O)CC12CCC(c3nnc(-c4ccccc4C(F)(F)F)n3C)(CC1)CC2	3	Active	Active	
													[3H]c1cc(-c2nnc(C34CCC(c5noc(C(C)(F)F)n5)(CC3)CC4)n2C)c(C(F)(F)F)cc1[3H]				Kd [21]: 11 nM
